The target in the first assay is Histidine kinase 4 (Arabidopsis thaliana, UniProt Q9C5U0). The assay is described as follows: Activation of Arabidopsis thaliana AHK4/CRE1 receptor expressed in Escherichia coli KMI001 by beta-galactosidase activity.
Sequence of Histidine kinase 4 (Q9C5U0 whole entry): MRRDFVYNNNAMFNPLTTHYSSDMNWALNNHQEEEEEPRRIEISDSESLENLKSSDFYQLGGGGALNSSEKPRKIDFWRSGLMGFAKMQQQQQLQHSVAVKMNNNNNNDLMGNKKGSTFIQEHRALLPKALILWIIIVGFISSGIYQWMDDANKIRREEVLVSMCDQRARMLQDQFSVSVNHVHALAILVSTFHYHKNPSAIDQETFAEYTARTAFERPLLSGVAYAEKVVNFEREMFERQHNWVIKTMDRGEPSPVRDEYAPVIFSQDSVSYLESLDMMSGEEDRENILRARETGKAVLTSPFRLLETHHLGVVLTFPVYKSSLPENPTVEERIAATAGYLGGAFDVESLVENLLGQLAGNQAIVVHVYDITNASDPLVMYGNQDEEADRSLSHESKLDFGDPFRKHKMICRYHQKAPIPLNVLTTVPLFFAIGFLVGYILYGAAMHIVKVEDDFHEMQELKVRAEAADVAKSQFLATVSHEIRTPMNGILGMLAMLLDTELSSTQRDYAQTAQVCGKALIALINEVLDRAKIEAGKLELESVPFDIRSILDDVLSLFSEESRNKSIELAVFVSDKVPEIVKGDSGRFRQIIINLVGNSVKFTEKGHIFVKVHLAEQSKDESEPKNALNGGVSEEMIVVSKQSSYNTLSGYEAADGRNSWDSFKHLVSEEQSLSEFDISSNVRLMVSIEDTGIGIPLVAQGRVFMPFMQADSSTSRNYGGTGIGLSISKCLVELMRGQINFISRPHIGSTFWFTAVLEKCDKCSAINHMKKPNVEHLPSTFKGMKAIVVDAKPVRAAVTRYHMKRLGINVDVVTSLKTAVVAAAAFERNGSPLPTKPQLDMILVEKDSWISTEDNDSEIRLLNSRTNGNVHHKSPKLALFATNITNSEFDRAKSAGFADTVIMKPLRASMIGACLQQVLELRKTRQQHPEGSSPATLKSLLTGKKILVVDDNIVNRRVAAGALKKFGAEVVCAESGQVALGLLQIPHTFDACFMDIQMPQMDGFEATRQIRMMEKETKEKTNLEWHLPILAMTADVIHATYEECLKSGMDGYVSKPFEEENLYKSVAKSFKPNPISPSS
Conditions: not given
Turning to `Clc1ccc(Nc2nc(Cl)nc3[nH]cnc23)cc1`, the EC50 (in general, the concentration at which the effect is half-maximal) was > 50 µM.

As for `COc1cccc(Nc2nc(F)nc3[nH]cnc23)c1`, a half-maximal effect (EC50) was put at 19 µM.

As for `Oc1cccc(Nc2nc(Cl)nc3[nH]cnc23)c1`, the midpoint of the response, the EC50, lay at 3.75 µM. Compared with the last molecule, the EC50 is about 5.1-fold lower.

Consider `Oc1ccc(Nc2nc(Cl)nc3[nH]cnc23)cc1`, for which the EC50 amounted to 4.6 µM. The EC50 values of the last two molecules are within 1.5-fold of each other.

Consider `COc1cccc(Nc2nc(Cl)nc3[nH]cnc23)c1`, for which the response was half-maximal at 7 µM (EC50).

`COc1cccc(Nc2ncnc3[nH]cnc23)c1` showed a concentration for a half-maximal effect (EC50) of 31 µM.

Take `Oc1ccccc1Nc1nc(Cl)nc2nc[nH]c12`: the 50% effective concentration (EC50) is > 50 µM.

`Fc1cccc(Nc2nc(Cl)nc3[nH]cnc23)c1` returned an EC50 of 24.8 µM.

On to `C/C(=C\CNc1ncnc2[nH]cnc12)CO`, for which a half-maximal response (EC50) required 1.1 µM. Against the preceding molecule, the EC50 is about 23-fold lower.

For the molecule `O=C(Nc1ccccc1)Nc1cnns1` [THIDIAZURON], the EC50 came to 1 µM.

In a further assay the target is T1, Histidine kinase 3 (Arabidopsis thaliana, UniProt Q9C5U1).
T1 sequence (Q9C5U1 whole entry): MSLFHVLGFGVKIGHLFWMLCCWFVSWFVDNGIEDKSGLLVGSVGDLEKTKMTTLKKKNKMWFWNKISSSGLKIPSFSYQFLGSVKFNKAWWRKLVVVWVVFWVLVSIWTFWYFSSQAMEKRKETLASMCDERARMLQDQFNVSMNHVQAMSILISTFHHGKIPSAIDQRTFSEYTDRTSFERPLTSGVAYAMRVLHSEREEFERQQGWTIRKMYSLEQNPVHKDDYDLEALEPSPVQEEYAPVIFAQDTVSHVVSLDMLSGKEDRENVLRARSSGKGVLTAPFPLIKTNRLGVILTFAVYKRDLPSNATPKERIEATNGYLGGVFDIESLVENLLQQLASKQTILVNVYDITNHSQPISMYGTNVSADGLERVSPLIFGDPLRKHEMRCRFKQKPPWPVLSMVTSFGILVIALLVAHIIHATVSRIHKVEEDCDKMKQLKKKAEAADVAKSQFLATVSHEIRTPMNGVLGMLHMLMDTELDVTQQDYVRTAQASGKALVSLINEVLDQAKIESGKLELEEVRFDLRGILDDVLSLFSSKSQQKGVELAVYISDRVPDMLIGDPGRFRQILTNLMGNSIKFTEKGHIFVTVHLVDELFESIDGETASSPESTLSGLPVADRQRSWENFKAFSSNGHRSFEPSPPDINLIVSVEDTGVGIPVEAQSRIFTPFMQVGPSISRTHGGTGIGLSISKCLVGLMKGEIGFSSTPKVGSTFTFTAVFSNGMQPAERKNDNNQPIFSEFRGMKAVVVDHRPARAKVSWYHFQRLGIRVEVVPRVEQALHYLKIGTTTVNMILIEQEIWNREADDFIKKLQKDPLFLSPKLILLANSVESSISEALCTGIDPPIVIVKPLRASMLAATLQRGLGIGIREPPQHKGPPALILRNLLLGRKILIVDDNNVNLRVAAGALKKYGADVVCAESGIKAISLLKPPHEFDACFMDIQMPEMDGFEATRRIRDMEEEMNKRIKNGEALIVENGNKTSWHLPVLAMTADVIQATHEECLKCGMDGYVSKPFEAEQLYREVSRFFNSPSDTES
The assay is described as follows: Activation of Arabidopsis thaliana AHK3 receptor expressed in Escherichia coli KMI001 by beta-galactosidase activity.
Conditions: not given
For the molecule `Clc1ccc(Nc2nc(Cl)nc3[nH]cnc23)cc1`, the EC50 was 15.1 µM.

The molecule `COc1cccc(Nc2nc(F)nc3[nH]cnc23)c1` showed an EC50 of 19 µM. This EC50 and that of the molecule before are within 1.5-fold of each other.

As to `Oc1cccc(Nc2nc(Cl)nc3[nH]cnc23)c1`, the response was half-maximal at 13 µM (EC50).

In the case of `Oc1ccc(Nc2nc(Cl)nc3[nH]cnc23)cc1`, the half-maximal effective concentration (EC50) worked out at 16.5 µM.

In the case of `COc1cccc(Nc2nc(Cl)nc3[nH]cnc23)c1`, the EC50 was determined as 21 µM.

Molecule `COc1cccc(Nc2ncnc3[nH]cnc23)c1` returned an EC50 of 2.3 µM.

`Oc1ccccc1Nc1nc(Cl)nc2nc[nH]c12`: the EC50 came out at 19 µM. Against the preceding molecule, the EC50 is about 8.3-fold higher.

On to `Fc1cccc(Nc2nc(Cl)nc3[nH]cnc23)c1`, for which a half-maximal response (EC50) required 6 µM.

`C/C(=C\CNc1ncnc2[nH]cnc12)CO` registered a concentration for a half-maximal effect (EC50) of 0.7 µM.

In turn, `O=C(Nc1ccccc1)Nc1cnns1` [THIDIAZURON] registered a half-maximal effective concentration (EC50) of 0.95 µM.

Another assay has as its target T2, Cytokinin dehydrogenase 2 (Arabidopsis thaliana, UniProt Q9FUJ3).
T2 sequence (Q9FUJ3 whole entry): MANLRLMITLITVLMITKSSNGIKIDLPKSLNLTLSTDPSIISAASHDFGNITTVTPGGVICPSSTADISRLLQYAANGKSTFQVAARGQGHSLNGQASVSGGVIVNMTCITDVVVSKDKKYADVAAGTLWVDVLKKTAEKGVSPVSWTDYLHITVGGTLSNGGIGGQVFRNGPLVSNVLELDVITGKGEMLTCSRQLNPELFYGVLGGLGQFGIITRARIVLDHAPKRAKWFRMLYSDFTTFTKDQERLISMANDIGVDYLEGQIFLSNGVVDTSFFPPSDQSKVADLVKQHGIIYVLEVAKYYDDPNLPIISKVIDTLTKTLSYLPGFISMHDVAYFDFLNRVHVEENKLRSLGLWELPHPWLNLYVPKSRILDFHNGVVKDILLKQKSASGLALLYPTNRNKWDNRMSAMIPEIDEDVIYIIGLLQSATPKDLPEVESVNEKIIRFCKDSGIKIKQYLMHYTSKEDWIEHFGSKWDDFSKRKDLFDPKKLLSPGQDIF
The assay is described as follows: Inhibition of sArabidopsis thaliana CKX2 expressed in Saccharomyces cerevisiae 23344c ura-.
Conditions: not given
`Clc1ccc(Nc2nc(Cl)nc3[nH]cnc23)cc1`: half-maximal inhibition (IC50) required 25.4 µM.

For `COc1cccc(Nc2nc(F)nc3[nH]cnc23)c1`, inhibition was half-maximal at 1 µM (IC50). Compared with the last molecule, the IC50 is about 25-fold lower.

In the case of `Oc1cccc(Nc2nc(Cl)nc3[nH]cnc23)c1`, the IC50 (commonly the concentration at which inhibition is half-maximal) was 3.75 µM. This IC50 is about 3.8-fold higher than that of the molecule before.

Turning to `Oc1ccc(Nc2nc(Cl)nc3[nH]cnc23)cc1`, the IC50 was > 100 µM.

Regarding `COc1cccc(Nc2nc(Cl)nc3[nH]cnc23)c1`, the IC50 is 1.9 µM.

`COc1cccc(Nc2ncnc3[nH]cnc23)c1` showed an IC50 of 12.4 µM.

With `Oc1ccccc1Nc1nc(Cl)nc2nc[nH]c12`, the IC50 was > 100 µM.

Regarding `Fc1cccc(Nc2nc(Cl)nc3[nH]cnc23)c1`, inhibition was half-maximal at 7.5 µM (IC50).

Molecule `O=C(Nc1ccccc1)Nc1cnns1` [THIDIAZURON] showed an IC50 of 29 µM.

The next assay deals with Nicotiana tabacum. The assay is described as follows: Cytokinin-like effect in tobacco assessed as stimulation of callus growth at 100 umol/L relative to 6-benzylaminopurine. The class given is functional.
Conditions: not given
The method in brief:
(§1)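 Cytokinin-dependent tobacco callus growth in 6-well plates, 3 mL MS medium per well, otherwise per published protocol. Compounds from DMSO stocks diluted into medium, final DMSO ≤0.2%. Five replicates per concentration, whole test repeated at least three times. Activity expressed relative to BAP set at 100 (reference 10^-6 M BAP) at the optimal concentration.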
In the case of `Oc1ccc(Nc2nc(Cl)nc3[nH]cnc23)cc1`, the Activity is 60%.

Another assay concerns Nicotiana tabacum. The assay is described as follows: Cytokinin-like effect in tobacco assessed as stimulation of callus growth at 10 umol/L relative to 6-benzylaminopurine. The class given is functional. To be noted: at 10 µM.
As for `Clc1ccc(Nc2nc(Cl)nc3[nH]cnc23)cc1`, the Activity is reported as 77%.

On to `COc1cccc(Nc2nc(F)nc3[nH]cnc23)c1`, for which the Activity came out at 74%.

As to `Oc1cccc(Nc2nc(Cl)nc3[nH]cnc23)c1`, the Activity is reported as 111%.

Regarding `COc1cccc(Nc2nc(Cl)nc3[nH]cnc23)c1`, the Activity was 103%.

As for `COc1cccc(Nc2ncnc3[nH]cnc23)c1`, the Activity worked out at 42%.

As for `C/C(=C\CNc1ncnc2[nH]cnc12)CO`, the Activity was 104.6%.

The subject of a further assay is Nicotiana tabacum. Kind of assay: Cytokinin-like effect in tobacco assessed as stimulation of callus growth at 1 umol/L relative to 6-benzylaminopurine.
Conditions: not given
The class given is functional. Summed up:
as §1
In the case of `Fc1cccc(Nc2nc(Cl)nc3[nH]cnc23)c1`, the Activity is 101%.

A further assay concerns Nicotiana tabacum. The assay is described as follows: Cytokinin-like effect in tobacco assessed as stimulation of callus growth at 0.1 umol/L relative to 6-benzylaminopurine. The class given is functional.
Conditions: not given
The method in brief:
as §1
Regarding `O=C(Nc1ccccc1)Nc1cnns1` [THIDIAZURON], the Activity was determined as 102.3%.

In the next assay the test system is Amaranthus. Kind of assay: Cytokinin-like effect in Amaranthus cotyledons assessed as dark induction of betacyanin synthesis at 100 umol/L relative to 6-benzylaminopurine. The class given is functional. The following applies: at 100 µM.
For `Clc1ccc(Nc2nc(Cl)nc3[nH]cnc23)cc1`, the Activity stood at 139%.

For `COc1cccc(Nc2nc(F)nc3[nH]cnc23)c1`, the Activity is recorded as 107%.

On to `Oc1cccc(Nc2nc(Cl)nc3[nH]cnc23)c1`, for which the Activity is listed as 52%.

For `Oc1ccc(Nc2nc(Cl)nc3[nH]cnc23)cc1`, the Activity was 47.5%.

As to `COc1cccc(Nc2nc(Cl)nc3[nH]cnc23)c1`, the Activity is listed as 149%.

Take `COc1cccc(Nc2ncnc3[nH]cnc23)c1`: the Activity is 124.5%.

In the case of `Fc1cccc(Nc2nc(Cl)nc3[nH]cnc23)c1`, the Activity amounted to 147%.

Regarding `C/C(=C\CNc1ncnc2[nH]cnc12)CO`, the Activity came to 129.6%.

In another assay the test system is Amaranthus. Kind of assay: Cytokinin-like effect in Amaranthus cotyledons assessed as dark induction of betacyanin synthesis at 0.1 umol/L relative to 6-benzylaminopurine. The class given is functional.
Conditions: not given
The method in brief: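 Dark induction of betacyanin synthesis in Amaranthus cotyledons, per previously published protocol. Compounds from DMSO stocks diluted into medium, final DMSO ≤0.2%. Five replicates per concentration, whole test repeated at least three times. Relative activity taken at the optimal concentration against BAP set at 100 (reference 10^-5 M BAP).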
`O=C(Nc1ccccc1)Nc1cnns1` [THIDIAZURON]: the Activity was 121.1%.

For a further assay, the system named is Triticum aestivum. The assay is described as follows: Cytokinin-like effect in wheat assessed as retention of chlorophyll in excised leaves at 100 umol/L by senescence assay relative to 6-benzylaminopurine. The class given is functional. To be noted: at 100 µM.
On to `Clc1ccc(Nc2nc(Cl)nc3[nH]cnc23)cc1`, for which the Activity is given as 10%.

`COc1cccc(Nc2nc(F)nc3[nH]cnc23)c1`: the Activity is 13.5%.

`Oc1cccc(Nc2nc(Cl)nc3[nH]cnc23)c1`: the Activity was determined as 6%.

With `Oc1ccc(Nc2nc(Cl)nc3[nH]cnc23)cc1`, the Activity is reported as 14%.

Regarding `COc1cccc(Nc2nc(Cl)nc3[nH]cnc23)c1`, the Activity is given as 11%.

On to `COc1cccc(Nc2ncnc3[nH]cnc23)c1`, for which the Activity amounted to 13%.

Regarding `Fc1cccc(Nc2nc(Cl)nc3[nH]cnc23)c1`, the Activity is listed as 15%.

On to `C/C(=C\CNc1ncnc2[nH]cnc12)CO`, for which the Activity turned out to be 122%.

With `O=C(Nc1ccccc1)Nc1cnns1` [THIDIAZURON], the Activity is 108.7%.

The values are drawn from ChEMBL document CHEMBL1142465, “Novel potent inhibitors of A. thaliana cytokinin oxidase/dehydrogenase” (Bioorg Med Chem, 2008).
